Reference: ChEMBL document CHEMBL3085696, “Aurora isoform selectivity: design and synthesis of imidazo[4,5-b]pyridine derivatives as highly selective inhibitors of Aurora-A kinase in cells” (J Med Chem, 2013)
Active and inactive are the calls of the source. The calls are words filed in the database; no cut-off is given here.

Legend:
Aurora kinase A [1] = biological target: T1, Aurora kinase A (Homo sapiens, UniProt O14965); experiment: Inhibition of N-terminal HIS-tagged aurora-A (unknown origin) using 5FAM-LRRASLG-CONH2 as substrate after 60 mins
T1 sequence (O14965 whole entry): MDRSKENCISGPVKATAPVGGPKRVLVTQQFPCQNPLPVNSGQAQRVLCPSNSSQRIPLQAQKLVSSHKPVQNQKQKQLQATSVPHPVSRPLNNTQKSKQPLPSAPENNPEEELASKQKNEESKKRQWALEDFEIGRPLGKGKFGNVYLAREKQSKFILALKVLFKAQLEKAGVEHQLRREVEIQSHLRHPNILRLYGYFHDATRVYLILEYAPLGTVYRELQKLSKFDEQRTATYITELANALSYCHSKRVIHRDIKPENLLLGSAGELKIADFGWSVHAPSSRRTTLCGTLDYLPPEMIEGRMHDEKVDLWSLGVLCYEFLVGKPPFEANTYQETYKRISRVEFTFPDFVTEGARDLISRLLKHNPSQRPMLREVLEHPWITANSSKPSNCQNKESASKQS
In short: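 Aurora-A (5 nM N-terminal His-tagged) incubated with 1.5 μM 5FAM-LRRASLG-CONH2 peptide and 20 μM ATP in 50 mM Tris pH 7.4, 200 mM NaCl, 5 mM MgCl2, 2 mM DTT, 0.1% Tween 20. Runs 60 min at room temperature; EDTA stop. Microfluidic separation of product from substrate. Duplicate 8-point curves, 0.25 pM–200 μM final, 1–2% DMSO. IC50 from four-parameter logistic fit.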

Aurora kinase B [2] = biological target: T2, Aurora kinase B (Homo sapiens, UniProt Q96GD4); experiment: Inhibition of full-length aurora-B (unknown origin) using 5FAMLRRASLG-CONH2 as substrate after 60 mins
T2 sequence (Q96GD4 whole entry): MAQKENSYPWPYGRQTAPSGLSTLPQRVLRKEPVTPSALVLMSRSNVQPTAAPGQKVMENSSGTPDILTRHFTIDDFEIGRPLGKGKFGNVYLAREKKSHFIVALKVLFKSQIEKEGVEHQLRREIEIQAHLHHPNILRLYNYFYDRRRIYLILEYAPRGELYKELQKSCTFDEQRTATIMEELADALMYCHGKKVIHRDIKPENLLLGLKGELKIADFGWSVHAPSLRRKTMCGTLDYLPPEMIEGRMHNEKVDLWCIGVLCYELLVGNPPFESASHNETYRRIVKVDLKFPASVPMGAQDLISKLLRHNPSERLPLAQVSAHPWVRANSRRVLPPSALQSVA
In short: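 Full-length Aurora-B/INCENP complex (1 nM) incubated with 1.5 μM 5FAM-LRRASLG-CONH2 peptide and 15 μM ATP in Tris pH 7.4 buffer with NaCl, MgCl2, DTT, Tween 20. Runs 60 min at room temperature, then EDTA stop. Microfluidic mobility-shift readout of percent conversion. Duplicate 8-point curves, 0.25 pM–200 μM final. IC50 by four-parameter logistic fit.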

HeLa = experiment: Selectivity ratio of IC50 for aurora-B-mediated histone H3 phosphorylation at S10 in human HeLa cells to IC50 for autophosphorylation of N-terminal Myc tagged aurora-A at T288 in human HeLa cells; format: cell-based
In short: (§1)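 Cells transfected with Myc-tagged Aurora-A (wild type or T217E, L215R, R220K mutants) and treated with inhibitor concentrations for 2 h. Lysed in LDS buffer; SDS-type PAGE and western blot. Blots probed for P-T288 (Aurora-A autophosphorylation) and phospho-histone H3 S10 (Aurora-B substrate). Blots quantified; IC50 derived; ratio taken as H3 IC50 over T288 IC50.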

Aurora kinase A [3] = biological target: T1, Aurora kinase A; experiment: Inhibition of autophosphorylation of N-terminal Myc tagged aurora-A at T288 in human HeLa cells after 2 hrs; format: cell-based; in short: as §1
Aurora kinase B [4] = biological target: T2, Aurora kinase B; experiment: Inhibition of N-terminal Myc tagged aurora-B-mediated histone H3 phosphorylation at S10 in human HeLa cells after 2 hrs; format: cell-based; in short: as §1
Aurora kinase B [5] = biological target: T2, Aurora kinase B; experiment: Inhibition of N-terminal Myc tagged aurora-B (unknown origin)-mediated histone H3 phosphorylation at S10 after 2 hrs; in short: as §1
Aurora kinase A [6] = biological target: T1, Aurora kinase A; experiment: Inhibition of autophosphorylation of N-terminal Myc tagged aurora-A at T288 (unknown origin) after 2 hrs; in short: as §1
Homo sapiens = organism: Homo sapiens; experiment: Selectivity ratio of IC50 for aurora-B (unknown origin)-mediated histone H3 phosphorylation at S10 to IC50 for autophosphorylation of N-terminal Myc tagged aurora-A at T288 (unknown origin); in short: as §1
Aurora kinase A [7] = biological target: T1, Aurora kinase A; experiment: Inhibition of autophosphorylation of N-terminal Myc tagged aurora-A at T288 in human HCT116 cells after 2 hrs; format: cell-based, HCT-116; in short: as §1
Aurora kinase B [8] = biological target: T2, Aurora kinase B; experiment: Inhibition of N-terminal Myc tagged aurora-B-mediated histone H3 phosphorylation at S10 in human HCT116 cells after 2 hrs; format: cell-based, HCT-116
In short: (§2)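 Cells transfected with N-terminal Myc-tagged Aurora-A (wild type or T217E, L215R or R220K mutant, made by Quikchange mutagenesis), then exposed to a range of inhibitor concentrations for 2 h. Lysed in LDS sample buffer, sonicated, boiled, run on LDS-PAGE and blotted to nitrocellulose. Probed with anti-P-T288 (Aurora-A autophosphorylation) and anti-P-histone H3 S10 (Aurora-B substrate) antibodies. Blots quantified and IC50 fitted.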

Aurora kinase B [9] = biological target: T2, Aurora kinase B; settings: HCT-116, 25 to 50 uM
[10] = biological target: T3, Aurora kinase A (Homo sapiens) (UniProt O14965); settings: HCT-116, 1.5 uM
T3 sequence (whole entry): T1 sequence (O14965 whole entry)

[11] = biological target: Vascular endothelial growth factor receptor 1 (Homo sapiens) (UniProt P17948); experiment: Inhibition of VEGFR1 (unknown origin) at 1 uM
Chain of Vascular endothelial growth factor receptor 1 (Homo sapiens) (P17948 whole entry): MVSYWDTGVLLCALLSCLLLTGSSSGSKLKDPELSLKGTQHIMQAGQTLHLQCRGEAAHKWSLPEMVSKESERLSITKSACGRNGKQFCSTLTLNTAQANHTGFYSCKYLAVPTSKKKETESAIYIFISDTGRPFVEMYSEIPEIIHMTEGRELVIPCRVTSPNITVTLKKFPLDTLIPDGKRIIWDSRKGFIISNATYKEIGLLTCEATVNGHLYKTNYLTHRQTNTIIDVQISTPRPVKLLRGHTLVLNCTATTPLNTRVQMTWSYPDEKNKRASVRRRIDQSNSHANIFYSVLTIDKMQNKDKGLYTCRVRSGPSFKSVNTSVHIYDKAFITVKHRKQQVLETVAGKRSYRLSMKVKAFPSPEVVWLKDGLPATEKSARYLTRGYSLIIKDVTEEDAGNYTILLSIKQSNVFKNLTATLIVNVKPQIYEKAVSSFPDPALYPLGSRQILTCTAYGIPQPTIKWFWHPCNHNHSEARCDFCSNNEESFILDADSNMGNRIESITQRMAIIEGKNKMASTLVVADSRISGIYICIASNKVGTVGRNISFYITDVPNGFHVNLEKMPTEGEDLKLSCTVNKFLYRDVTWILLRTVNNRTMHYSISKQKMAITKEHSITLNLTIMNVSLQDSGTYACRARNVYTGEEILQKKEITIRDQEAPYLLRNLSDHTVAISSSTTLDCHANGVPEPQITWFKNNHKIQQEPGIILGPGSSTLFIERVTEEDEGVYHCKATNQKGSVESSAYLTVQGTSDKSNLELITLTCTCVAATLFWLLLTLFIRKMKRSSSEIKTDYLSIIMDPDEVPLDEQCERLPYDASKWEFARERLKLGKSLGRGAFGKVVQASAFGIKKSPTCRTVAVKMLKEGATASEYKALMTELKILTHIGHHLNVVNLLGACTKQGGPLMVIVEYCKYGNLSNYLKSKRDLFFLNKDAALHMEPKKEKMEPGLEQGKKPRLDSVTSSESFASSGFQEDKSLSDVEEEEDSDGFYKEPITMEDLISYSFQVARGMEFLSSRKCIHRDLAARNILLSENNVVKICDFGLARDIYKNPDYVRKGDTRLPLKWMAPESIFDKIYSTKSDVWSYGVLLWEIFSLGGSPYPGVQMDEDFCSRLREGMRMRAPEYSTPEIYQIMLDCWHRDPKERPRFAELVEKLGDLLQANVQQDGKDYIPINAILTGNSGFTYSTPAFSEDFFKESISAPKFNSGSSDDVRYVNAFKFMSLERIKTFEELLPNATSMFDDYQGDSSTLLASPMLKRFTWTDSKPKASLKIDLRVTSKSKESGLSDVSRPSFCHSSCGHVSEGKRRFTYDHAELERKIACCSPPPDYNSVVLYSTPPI
In short: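 110-kinase panel profiling, compounds tested at 1 μM, read as percent inhibition.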

Mus musculus = experiment: Oral bioavailability in Balb/C mouse at 5 mg/kg; format: ADME, organism-based; settings: in vivo
In short: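 Female Balb/C mice given 5 mg/kg po or iv in 10% DMSO/5% Tween 20 in saline. Terminal cardiac-puncture plasma taken at 5, 15, 30 min and 1, 2, 4, 6, 24 h. Methanol precipitation with olomoucine internal standard. Analysis by LC/MS (ESI+ MRM).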

[12] = Metabolic stability in CD1 mouse liver microsomes at 10 uM after 30 mins; format: ADME, Microsome; settings: read-out: Stability
In short: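 Compound at 10 μM incubated with male CD1 mouse liver microsomes (1 mg/mL protein) plus NADPH 1 mM, UDPGA 2.5 mM and MgCl2 3 mM in 10 mM PBS at 37 °C, for 0 and 30 min. Controls omit cofactors. Percent remaining measured by LC/MS.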

Aurora kinase A [13] = biological target: Aurora kinase A (Homo sapiens, UniProt O14965, R220K); experiment: Inhibition of autophosphorylation of aurora-A R220K mutant at T288 in human HCT116 cells after 2 hrs; format: cell-based, HCT-116; in short: as §2
Chain of Aurora kinase A (Homo sapiens, UniProt O14965, R220K) (O14965 whole entry I57V/R220K): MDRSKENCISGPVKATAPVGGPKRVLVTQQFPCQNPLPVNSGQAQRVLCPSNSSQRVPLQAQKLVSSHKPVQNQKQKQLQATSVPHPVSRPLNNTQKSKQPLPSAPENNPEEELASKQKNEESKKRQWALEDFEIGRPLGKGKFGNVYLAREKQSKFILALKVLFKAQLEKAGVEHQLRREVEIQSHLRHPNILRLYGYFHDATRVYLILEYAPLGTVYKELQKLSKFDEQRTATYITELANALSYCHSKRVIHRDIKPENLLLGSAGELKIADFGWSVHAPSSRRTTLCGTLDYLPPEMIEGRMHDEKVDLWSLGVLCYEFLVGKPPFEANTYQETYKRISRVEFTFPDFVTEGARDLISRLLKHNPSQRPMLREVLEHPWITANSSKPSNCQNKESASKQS

Aurora kinase A [14] = biological target: Aurora kinase A (Homo sapiens, UniProt O14965, T217E); experiment: Inhibition of autophosphorylation of aurora-A T217E mutant at T288 in human HCT116 cells after 2 hrs; format: cell-based, HCT-116; in short: as §2
Chain of Aurora kinase A (Homo sapiens, UniProt O14965, T217E) (O14965 whole entry I57V/T217E): as the sequence (O14965 whole entry I57V/R220K) above, with T217E, K220R counted along it

[15] = Metabolic stability in human liver microsomes at 10 uM after 30 mins; format: ADME; settings: read-out: Stability
In short: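 Mixed-gender pooled human liver microsomes (1 mg/mL) incubated with compound at 10 μM plus NADPH 1 mM, UDPGA 2.5 mM and MgCl2 3 mM in 10 mM PBS at 37 °C, for 0 and 30 min. Cofactor-free controls included. Percent remaining measured by LC/MS.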

Aurora kinase A [16] = biological target: T1, Aurora kinase A; experiment: Inhibition of autophosphorylation of N-terminal Myc tagged wild type aurora-A at T288 in human HCT116 cells after 2 hrs; format: cell-based, HCT-116; in short: as §2
Aurora kinase A [17] = biological target: Aurora kinase A (Homo sapiens, UniProt O14965, L215R); experiment: Inhibition of autophosphorylation of aurora-A L215R mutant at T288 in human HCT116 cells after 2 hrs; format: cell-based, HCT-116; in short: as §2
Chain of Aurora kinase A (Homo sapiens, UniProt O14965, L215R) (O14965 whole entry I57V/L215R): as the sequence (O14965 whole entry I57V/R220K) above, with L215R, K220R counted along it

Structure (SMILES) | IC50 (Aurora kinase A [1]) [nM] | IC50 (Aurora kinase B [2]) [nM] | other results
Cn1cc(-c2[nH]c3ncc(Cl)cc3c2-c2cccc(CNS(C)(=O)=O)c2)cn1 | 211 | 441 | –
Cc1nn(C)cc1-c1nc2ncc(Cl)c(N3CCC[C@@H](CNS(C)(=O)=O)C3)c2[nH]1 | 7 | 17 | –
Cc1nn(C)cc1-c1nc2c(Oc3ccc(C(=O)Nc4ccncc4)cc3)c(Cl)cnc2[nH]1 | – | – | Ratio IC50 (HeLa): 34
CC(=O)NC[C@@H]1CCN(c2c(Cl)cnc3nc(-c4cn(C)nc4C)[nH]c23)C1 | 9 | 7 | –
COc1ccc(-c2[nH]c3ncc(Cl)cc3c2-c2cccc(CNS(C)(=O)=O)c2)cc1 | 1940 | 7100 | –
Cc1nn(C)cc1-c1nc2c(N3CCC[C@H](CN(C)S(C)(=O)=O)C3)c(Cl)cnc2[nH]1 | 5 | 9 | –
COc1ccc(-c2[nH]c3ncc(Cl)cc3c2-c2cccc(CNC(C)=O)c2)cc1 | 743 | 1090 | –
Cc1nn(C)cc1-c1nc2c(Oc3ccc(C(=O)NC4CCC4)cc3)c(Cl)cnc2[nH]1 | – | – | inhibition (Aurora kinase B [9]): Active; inhibition [10]: Active; inhibition [11]: > 80%; Ratio IC50 (HeLa): 346
CC(=O)NCc1cccc(-c2c(-c3cnn(C)c3)[nH]c3ncc(Cl)cc23)c1 | 118 | 97 | –

Now from value to molecule, other results behind:

IC50 (Aurora kinase A [1]) [nM] | IC50 (Aurora kinase B [2]) [nM] | Structure (SMILES) | other results
255 | 169 | Cc1nn(C)cc1-c1nc2c(N(C)Cc3ccccc3)c(Cl)cnc2[nH]1 | –
618 | – | Cc1nn(C)cc1-c1nc2c(Oc3ccc(C(=O)Nc4ccccc4)cc3)ccnc2[nH]1 | –
58 | 1680 | Cc1nn(C)cc1-c1nc2c(Oc3ccc(C(=O)Nc4cccnc4)cc3)c(Cl)cnc2[nH]1 | IC50 (Aurora kinase A [3]): 280 nM; Ratio IC50 (HeLa): 70; IC50 (Aurora kinase B [4]): 19700 nM
75 | 4120 | Cc1nn(C)cc1-c1nc2c(Nc3ccc(C(=O)Nc4ccccc4)cc3)c(Cl)cnc2[nH]1 | IC50 (Aurora kinase B [5]): 18600 nM; IC50 (Aurora kinase A [6]): 320 nM; Ratio IC50 (Homo sapiens): 58
25800 | – | O=C(Nc1ccccc1)c1ccc(Oc2c(Cl)cnc3nc[nH]c23)cc1 | –
4 | 2 | CC(=O)N[C@@H]1CCN(c2c(Cl)cnc3[nH]c(-c4cn(C)nc4C)nc23)C1 | –
71 | 693 | Cc1cc(NC(=O)c2ccc(Oc3c(Cl)cnc4nc(-c5cn(C)nc5C)[nH]c34)cc2)on1 | IC50 (Aurora kinase A [7]): 95 nM; IC50 (Aurora kinase B [8]): 4930 nM
45 | 1820 | Cc1nn(C)cc1-c1nc2ncc(Cl)c(Oc3ccc(C(=O)N4CCCC4)cc3)c2[nH]1 | –
5 | 8 | Cc1nn(C)cc1-c1nc2c(N3CCC[C@H](CNS(C)(=O)=O)C3)c(Cl)cnc2[nH]1 | –
204 | 3910 | Cc1nn(C)cc1-c1nc2c(Oc3ccc(C(=O)NCc4ccccc4)cc3)c(Cl)cnc2[nH]1 | –
270 | 80 | CC(=O)N[C@H]1CCN(c2c(Cl)cnc3[nH]c(-c4cn(C)nc4C)nc23)C1 | –
190 | 3450 | Cc1nn(C)cc1-c1nc2ncc(Cl)c(Oc3ccc(C(=O)Nc4ccncc4)cc3)c2[nH]1 | IC50 (Aurora kinase A [3]): 580 nM; IC50 (Aurora kinase B [4]): 19700 nM
15 | 3050 | Cc1nn(C)cc1-c1nc2ncc(Cl)c(Oc3ccc(C(=O)NC4CCC4)cc3)c2[nH]1 | F (Mus musculus): 14%; IC50 (Aurora kinase A [3]): 70 nM; remaining at 0.5 h, 10 µM [12]: 28%; IC50 (Aurora kinase A [13]): 42 nM; IC50 (Aurora kinase A [14]): 2290 nM; remaining at 0.5 h, 10 µM [15]: 22%; IC50 (Aurora kinase B [4]): 24200 nM; IC50 (Aurora kinase A [16]): 36 nM; IC50 (Aurora kinase A [17]): 43 nM
